These results are taken from ChEMBL document CHEMBL1122179, “1-(alkylamino)isochromans: hypotensives with peripheral and central activities” (J Med Chem, 1982).

Activity calls are given as the source filed them. No cut-off for these calls is given here.

For test [1], the system named is Rattus norvegicus. In words: Delta BP refers to oral hypotensive activity of compound which is evaluated at 4 hr and 24 hr in restrained, normotensive conscious rats at a dose of 50 mg/kg; -4/-10. It is filed as functional. The procedure, abridged: (§1)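 Female Sprague-Dawley rats, normotensive, restrained in a towel. Blood pressure was read directly via chronic indwelling aortic cannulas exteriorized at the nape, before and 4 and 24 h after an oral dose suspended in carboxymethylcellulose (10 mL/kg). Values from two animals were averaged at each time; a mean change of at least 5 mmHg was taken as significant (p < 0.05).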

Test [2] relates to Rattus norvegicus. In words: Delta BP refers to oral hypotensive activity of compound which is evaluated at 4 hr and 24 hr in restrained, normotensive conscious rats at a dose of 50 mg/kg; 3/2. It is filed as functional. The essentials:
as §1

The subject of test [3] is Rattus norvegicus. In words: Delta BP refers to oral hypotensive activity of compound which is evaluated at 4 hr and 24 hr in restrained, normotensive conscious rats at a dose of 50 mg/kg; -8/-1. The test is classed as functional. The procedure, abridged: as §1
The subject of test [4] is Rattus norvegicus. In words: Delta BP refers to oral hypotensive activity of compound which is evaluated at 4 hr and 24 hr in restrained, normotensive conscious rats at a dose of 50 mg/kg. It is filed as functional, organism-based. Further details: dose 50 mg/kg. The procedure, abridged:
as §1

Test [5] concerns Rattus norvegicus. In words: Delta BP refers to oral hypotensive activity of compound which is evaluated at 4 hr and 24 hr in restrained, normotensive conscious rats at a dose of 50 mg/kg; -16/3. It is filed as functional. The settings on record: dose 15 mg/kg, in the assay text read “dose of 15 mg/kg” for “dose of 50 mg/kg”. The procedure, abridged:
as §1

The subject of test [6] is Rattus norvegicus. In words: Delta BP refers to oral hypotensive activity of compound which is evaluated at 4 hr and 24 hr in restrained, normotensive conscious rats at a dose of 50 mg/kg; -22/-25. The test is classed as functional. The essentials: as §1
Test [7] relates to Rattus norvegicus. In words: Delta BP refers to oral hypotensive activity of compound which is evaluated at 4 hr and 24 hr in restrained, normotensive conscious rats at a dose of 50 mg/kg; -13/-2. The test is classed as functional. The essentials: as §1
The subject of test [8] is Rattus norvegicus. In words: Delta BP refers to oral hypotensive activity of compound which is evaluated at 4 hr and 24 hr in restrained, normotensive conscious rats at a dose of 50 mg/kg; -10/-3. It is filed as functional. The essentials:
as §1

For test [9], the system named is Rattus norvegicus. In words: Delta BP refers to oral hypotensive activity of compound which is evaluated at 4 hr and 24 hr in restrained, normotensive conscious rats at a dose of 50 mg/kg; -19/-9. It is filed as functional. The procedure, abridged:
as §1

The test system of test [10] is Rattus norvegicus. In words: Delta BP refers to oral hypotensive activity of compound which is evaluated at 4 hr and 24 hr in restrained, normotensive conscious rats at a dose of 50 mg/kg; -9/-10. It is filed as functional. The essentials:
as §1

The subject of test [11] is Rattus norvegicus. In words: Delta BP refers to oral hypotensive activity of compound which is evaluated at 4 hr and 24 hr in restrained, normotensive conscious rats at a dose of 50 mg/kg; -20/-5. The test is classed as functional. The essentials:
as §1

In test [12] the test system is Rattus norvegicus. In words: Delta BP refers to oral hypotensive activity of compound which is evaluated at 4 hr and 24 hr in restrained, normotensive conscious rats at a dose of 50 mg/kg; -2/2. It is filed as functional. The procedure, abridged:
as §1

In test [13] the test system is Rattus norvegicus. In words: Delta BP refers to oral hypotensive activity of compound which is evaluated at 4 hr and 24 hr in restrained, normotensive conscious rats at a dose of 50 mg/kg; -16/-14. The test is classed as functional. The procedure, abridged: as §1
The subject of test [14] is Rattus norvegicus. In words: Delta BP refers to oral hypotensive activity of compound which is evaluated at 4 hr and 24 hr in restrained, normotensive conscious rats at a dose of 50 mg/kg; 0/-14. The test is classed as functional. The procedure, abridged: as §1
Test [15] deals with Rattus norvegicus. In words: Delta BP refers to oral hypotensive activity of compound which is evaluated at 4 hr and 24 hr in restrained, normotensive conscious rats at a dose of 50 mg/kg; -19/-21. It is filed as functional. The essentials:
as §1

In the case of `COc1cc2c(cc1OC)C(C)(C)COC2CCN1CCN(c2cccc(Cl)c2)CC1` (configuration not stated), in the test with Rattus norvegicus [1], the Delta blood pressure is recorded as -4 mmHg.

In the case of `COc1cc2c(cc1OC)C(CCN1CCN(c3ccccc3Cl)CC1)OCC2` (configuration not stated), in the test on Rattus norvegicus [2], the Delta blood pressure stood at 3 mmHg.

In the test on Rattus norvegicus [3], `COc1cc2c(cc1OC)C(C)(CCCN1CCN(c3ccc(Cl)cc3)CC1)OCC2` (configuration not stated) showed a Delta blood pressure of -8 mmHg.

On to `COc1cc2c(cc1OC)C(CCN1CCN(c3ccccn3)CC1)OC(C)(C)C2` (configuration not stated), for which, in the test on Rattus norvegicus [4], the Delta blood pressure result is “inactive”.

As for `COc1cc2c(cc1OC)C(CCCN1CCN(c3cccc(Cl)c3)CC1)(c1ccc(F)cc1)OCC2` (configuration not stated), the Delta blood pressure result with Rattus norvegicus [4] was “inactive”.

`COc1cc2c(cc1OC)C(C)(C)COC2CCN1CCN(c2ccc(F)cc2)CC1` (configuration not stated): the Delta blood pressure entry in the test on Rattus norvegicus [4] is “inactive”.

Regarding `COc1cc2c(cc1OC)C(C)(CCN1CCN(c3cccc(C(F)(F)F)c3)CC1)OCC2` (configuration not stated), the Delta blood pressure result in the test with Rattus norvegicus [4] is “inactive”.

For `COc1cc2c(cc1OC)C(CCCN1CCN(c3ccc(F)cc3)CC1)(c1ccc(F)cc1)OCC2` (configuration not stated), the results for the Delta blood pressure in the test on Rattus norvegicus [5] and with Rattus norvegicus [6] were -16 mmHg and -22 mmHg, respectively.

Turning to `COc1cc2c(cc1OC)C(CCCN1CCN(c3ccccc3OC)CC1)(c1ccc(F)cc1)OCC2` (configuration not stated), the Delta blood pressure entry with Rattus norvegicus [4] was “inactive”.

`COc1cc2c(cc1OC)C(C)(C)COC2CCN1CCN(c2ccc(Cl)cc2)CC1` (configuration not stated) had a Delta blood pressure in the test with Rattus norvegicus [7] of -13 mmHg.

Regarding `COc1cc2c(cc1OC)C(C)(CCN1CCN(c3ccccn3)CC1)OCC2` (configuration not stated), the Delta blood pressure result in the test with Rattus norvegicus [4] was “inactive”.

With `COc1cc2c(cc1OC)C(C)(CCCN1CCN(c3ccc(F)cc3)CC1)OCC2` (configuration not stated), in the test on Rattus norvegicus [8], the Delta blood pressure is -10 mmHg.

`COc1cc2c(cc1OC)C(CCCN1CCN(c3cccc(C(F)(F)F)c3)CC1)(c1ccc(F)cc1)OCC2` (configuration not stated): the Delta blood pressure result in the test with Rattus norvegicus [4] was “inactive”.

`COc1cc2c(cc1OC)C(CCN1CCN(c3ccccc3C)CC1)OCC2` (configuration not stated) showed a Delta blood pressure in the test with Rattus norvegicus [9] of -19 mmHg.

For the compound `COc1cc2c(cc1OC)C(CCN1CCN(c3ccc(Cl)cc3)CC1)OC(C)(C)C2` (configuration not stated), the Delta blood pressure entry with Rattus norvegicus [4] is “inactive”.

Regarding `COc1cc2c(cc1OC)C(CCCN1CCN(c3ccccc3Cl)CC1)(c1ccc(F)cc1)OCC2` (configuration not stated), the Delta blood pressure result in the test on Rattus norvegicus [4] was “inactive”.

`COc1cc2c(cc1OC)C(C)(CCN1CCN(c3ccccc3OC)CC1)OCC2` (configuration not stated) yielded a Delta blood pressure in the test on Rattus norvegicus [10] of -9 mmHg.

The compound `COc1cc2c(cc1OC)C(CN1CCN(c3ccccc3)CC1)OCC2` (configuration not stated) registered a Delta blood pressure in the test with Rattus norvegicus [11] of -20 mmHg.

Turning to `COc1cc2c(cc1OC)C(CCN1CCN(c3cccc(C(F)(F)F)c3)CC1)OCC2` (configuration not stated), the Delta blood pressure with Rattus norvegicus [12] is -2 mmHg.

As to `COc1cc2c(cc1OC)C(CCCN1CCN(c3ccccc3C)CC1)(c1ccc(F)cc1)OCC2` (configuration not stated), the Delta blood pressure entry with Rattus norvegicus [4] is “inactive”.

`COc1cc2c(cc1OC)C(C)(C)COC2CCN1CCN(c2ccccc2)CC1` (configuration not stated) displayed a Delta blood pressure in the test on Rattus norvegicus [13] of -16 mmHg.

As to `COc1cc2c(cc1OC)C(C)(C)COC2CCN1CCN(c2ccccc2Cl)CC1` (configuration not stated), the Delta blood pressure entry with Rattus norvegicus [4] was “inactive”.

For the compound `COc1cc2c(cc1OC)C(CCCN1CCN(c3ccc(Cl)cc3)CC1)(c1ccc(F)cc1)OCC2` (configuration not stated), in the test on Rattus norvegicus [4], the Delta blood pressure entry is “inactive”.

In the test with Rattus norvegicus [14], `COc1cc2c(cc1OC)C(CN1CCN(c3ccc(F)cc3)CC1)OCC2` (configuration not stated) showed a Delta blood pressure of 0 mmHg.

In the case of `COc1cc2c(cc1OC)C(CCN1CCN(c3ccc(Cl)cc3)CC1)OCC2` (configuration not stated), in the test on Rattus norvegicus [15], the Delta blood pressure is -19 mmHg.

The compound `COc1cc2c(cc1OC)C(CCCN1CCN(c3ccccn3)CC1)(c1ccc(F)cc1)OCC2` (configuration not stated) showed a Delta blood pressure in the test with Rattus norvegicus [15] of -19 mmHg.
